# Measurements reported in ChEMBL document CHEMBL5143736, “Discovery and Optimization of a Synthetic Class of Nectin-4-Targeted CD137 Agonists for Immuno-oncology” (J Med Chem, 2022).
# Activity calls are given as the source filed them. The rule behind the calls is not given here.
# Key:
# [1] = target: T1, Tumor necrosis factor receptor superfamily member 9 (Homo sapiens, UniProt Q07011); assay: Binding affinity to human CD137 assessed as dissociation constant using 1:1 Nectin-4/CD137 by surface plasmon resonance analysis; conditions: filed as agonist
# Outline: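 Biacore T200 SPR against human CD137 protein at 25 °C. Peptide series in PBS/0.05% Tween 20 with 0.5% final DMSO; top concentration 500 nM (6 further threefold dilutions) or 10 μM (6 further twofold dilutions). 60 s association, 100–600 s dissociation, 10 mM glycine pH 2 regeneration. Data DMSO-corrected and double-referenced; kinetic fit gives ka, kd and KD.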
# PBMC [2] = assay: […] activity in human PBMC stimulated with anti-CD3-mediated CD137 expression in cocultured with […] cell line assessed as increase in secretion of IFN gamma incubated for 48 hrs by Luminex assay; assay type: functional, cell-based; conditions: DDE = dose-dependent effect
# Outline: (§1)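 Healthy-donor PBMCs were thawed into R10 medium and cocultured with HT1376 cells at 10:1 effector:target (1×10^5 PBMC:1×10^4 tumor cells per well). Soluble anti-CD3 OKT3 (100 ng/mL) was added on day 0, then compound, 37 °C, 5% CO2. Supernatant IFNγ and IL-2 taken at 24 and 48 h, measured by Luminex. Four-parameter fit, n = 3, repeated in multiple donors.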
# PBMC [3] = assay: […] activity in human PBMC stimulated with anti-CD3-mediated CD137 expression in cocultured with […] cell line assessed as increase in secretion of IL2 incubated for 48 hrs by Luminex assay; assay type: functional, cell-based; conditions: DDE = dose-dependent effect; outline: as §1
# [4] = Thermodynamic solubility of the compound in phosphate buffer at pH 7.4; assay type: physicochemical; conditions: read-out: Therm_solubility
# Outline: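 Thermodynamic solubility measured in 50 mM phosphate buffer, pH 7.4.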
# [5] = Plasma clearance in Cynomolgus monkey at 1 mg/kg, iv administered for 30 min by LC-MS/MS analysis; assay type: ADME, organism-based, Macaca fascicularis
# Outline: (§2)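 Male naïve cynomolgus monkeys received 1 mg/kg as a 30 min IV infusion in 25 mM histidine HCl, 10% sucrose, pH 7 (n = 2 animals/compound). Serial K2-EDTA plasma was protein-precipitated with internal standard and analysed by LC–MS/MS (Orbitrap, positive ion). Noncompartmental analysis gave clearance, Vdss and terminal half-life.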
# [6] = Volume of distribution at steady state in Cynomolgus monkey at 1 mg/kg, iv administered for 30 min by LC-MS/MS analysis; assay type: ADME, organism-based, Macaca fascicularis; conditions: plasma, read-out: Vdss; outline: as §2
# [7] = Half life in Cynomolgus monkey at 1 mg/kg, iv administered for 30 min by LC-MS/MS analysis; assay type: ADME, organism-based, Macaca fascicularis; conditions: plasma; outline: as §2
# [8] = target: T1, Tumor necrosis factor receptor superfamily member 9; assay: Agonist activity at human CD137 expressed in Jurkat T cells co-expressing response element driven luciferase reporter gene assessed as fold change in EC50 at 1:1 Nectin-4/CD137 ratio measured after 6 hrs by HT1376/CD137 reporter co-culture assay; assay type: cell-based; conditions: filed as agonist
# [9] = target: T1, Tumor necrosis factor receptor superfamily member 9; assay: Agonist activity at human CD137 expressed in Jurkat T cells co-expressing response element driven luciferase reporter gene assessed as fold change in Emax at 1:1 Nectin-4/CD137 ratio measured after 6 hrs by HT1376/CD137 reporter co-culture assay; assay type: cell-based; conditions: filed as agonist
# [10] = Half life in Sprague-Dawley rat at 2 mg/kg, iv by LC/MS/MS analysis; conditions: in vivo
# CT26 [11] = assay: Antitumor activity against mouse CT26 cells expressed in CD137 transfected in BALB/c mouse at 1mg/kg, qd
# CT26 [12] = assay: Antitumor activity against mouse CT26 cells expressed in CD137 transfected in BALB/c mouse at 5 mg/kg, ip
# [13] = target: T1, Tumor necrosis factor receptor superfamily member 9; assay: Induction of recombinant human CD137 assessed as increase in fold change in EC50 incubated for 6 hrs by luminescence based microplate reader assay; conditions: filed as agonist
# [14] = target: T1, Tumor necrosis factor receptor superfamily member 9; assay: Induction of recombinant human CD137 assessed as increase in fold change in Emax incubated for 6 hrs by luminescence based microplate reader assay; conditions: filed as agonist
# [15] = target: T1, Tumor necrosis factor receptor superfamily member 9; assay: Agonist activity at recombinant human CD137 expressed in Jurkat T cells co-expressing response element driven luciferase reporter gene co-cultured with Nectin-4 expressing mouse MC38 cells assessed as luminescence measured after 6 hrs by luciferase reporter gene based co-culture assay; assay type: cell-based; conditions: filed as agonist, DDE = dose-dependent effect
# Outline: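 Jurkat cells carrying human CD137 and a CD137 response-element luciferase reporter, cocultured for 6 h at 37 °C, 5% CO2 with 10,000 MC38 cells engineered to express mouse Nectin-4 (parental MC38 as negative line). Bio-Glo luminescence read-out, as fold induction over no-test-article wells. Mean of n = 2.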
# [16] = target: T1, Tumor necrosis factor receptor superfamily member 9; assay: Agonist activity at human CD137 expressed in human HT-1376 cells measured after 6 hrs by […] microplate reader assay; assay type: cell-based; conditions: filed as agonist
# [17] = target: T1, Tumor necrosis factor receptor superfamily member 9; assay: Agonist activity at human CD137 expressed in human NCI-H292 cells measured after 6 hrs by […] microplate reader assay; assay type: cell-based; conditions: filed as agonist
# [18] = target: T1, Tumor necrosis factor receptor superfamily member 9; assay: Binding affinity to human recombinant CD137 by surface plasmon resonance analysis
# Outline: (§3)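 Biacore T200 SPR, human CD137, 25 °C. Peptide series in PBS/0.05% Tween 20 with 0.5% DMSO: top 500 nM (threefold) or 10 μM (twofold), 6 further dilutions. Flow 90 μL/min, 60 s association, 100–600 s dissociation, glycine pH 2 regeneration. DMSO-corrected and double-referenced; kinetic fit gives ka, kd, KD.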
# Nectin-4 = target: T2, Nectin-4 (Homo sapiens, UniProt Q96NY8); assay: Binding affinity to human Nectin-4 assessed as dissociation constant using 1:1 Nectin-4/CD137 by surface plasmon resonance analysis
# T2 sequence (Q96NY8 whole entry): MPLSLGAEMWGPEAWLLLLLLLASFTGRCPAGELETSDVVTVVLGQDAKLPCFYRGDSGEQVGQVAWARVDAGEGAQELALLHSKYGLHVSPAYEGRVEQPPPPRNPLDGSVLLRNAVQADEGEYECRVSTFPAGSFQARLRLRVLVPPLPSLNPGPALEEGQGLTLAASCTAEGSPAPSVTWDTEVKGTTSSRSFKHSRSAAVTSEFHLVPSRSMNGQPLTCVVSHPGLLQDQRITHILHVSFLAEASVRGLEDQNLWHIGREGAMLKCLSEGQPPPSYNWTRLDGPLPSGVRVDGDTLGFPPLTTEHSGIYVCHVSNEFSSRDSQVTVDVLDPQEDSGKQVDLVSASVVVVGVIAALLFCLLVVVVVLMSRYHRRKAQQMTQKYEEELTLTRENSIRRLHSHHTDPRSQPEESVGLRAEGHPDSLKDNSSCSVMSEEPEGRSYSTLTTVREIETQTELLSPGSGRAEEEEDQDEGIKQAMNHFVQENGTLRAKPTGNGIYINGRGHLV
# Outline: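 SPR kinetics against human Nectin-4 (residues 32–349, baculovirus/Sf21-expressed, FLAG-tagged), 25 °C. Top 100 nM with 6 further twofold dilutions, 50 μL/min, 60 s association, 400–1200 s dissociation, DMSO-corrected. At least four concentrations used to obtain kon, koff and KD.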
# [19] = target: T1, Tumor necrosis factor receptor superfamily member 9; assay: Binding affinity to human CD137 assessed as dissociation constant by surface plasmon resonance analysis; outline: as §3
# T1 sequence (Q07011 whole entry): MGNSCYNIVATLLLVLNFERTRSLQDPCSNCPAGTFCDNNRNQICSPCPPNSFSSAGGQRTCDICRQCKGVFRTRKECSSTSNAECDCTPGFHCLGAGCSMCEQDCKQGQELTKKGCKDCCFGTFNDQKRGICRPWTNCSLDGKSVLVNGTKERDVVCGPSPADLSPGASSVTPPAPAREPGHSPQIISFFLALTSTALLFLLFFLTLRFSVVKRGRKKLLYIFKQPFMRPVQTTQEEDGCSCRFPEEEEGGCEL
smiles,measurement,setting,value
CCCC[C@@H]1NC(=O)[C@H](Cc2ccc(O)cc2)NC(=O)[C@@H]2CCCN2C(=O)[C@H](CC(=O)O)NC(=O)[C@H](C)NC(=O)[C@H](Cc2ccccc2)NC(=O)[C@@H]2CSCCC(=O)N3CN(CN(C3)C(=O)CCSC[C@@H](C(=O)N[C@@H](CNC(=O)CCc3cn(CCOCCOCCOCCOCCOCCOCCOCCOCCOCCOCCNC(=O)N[C@H]4CSCCC(=O)N5CN6CN(C5)C(=O)CCSC[C@H](NC(=O)[C@@H](CC(=O)O)NC(=O)[C@H](Cc5cccc7ccccc57)NC(=O)[C@@H]5CCCN5C4=O)C(=O)N[C@@H](CCSC)C(=O)N[C@@H](CCCCNC(=N)N)C(=O)N[C@@H](CC(=O)O)C(=O)N[C@@H](Cc4c[nH]c5ccccc45)C(=O)N[C@@H](CO)C(=O)N[C@@H]([C@@H](C)O)C(=O)N4CCC[C@H]4C(=O)N4C[C@H](O)C[C@H]4C(=O)N[C@@H](Cc4c[nH]c5ccccc45)C(=O)N[C@H](C(N)=O)CSCCC6=O)nn3)C(N)=O)NC1=O)C(=O)CCSC[C@H](NC(=O)[C@H](C)NC(C)=O)C(=O)NC([C@@H](C)CC)C(=O)N[C@@H](CCC(=O)O)C(=O)N[C@@H](CCC(=O)O)C(=O)NCC(=O)N[C@@H](CCC(N)=O)C(=O)N[C@@H](Cc1ccc(O)cc1)C(=O)N2 (some centres not stated),Activity,[1],73 nM
CCCC[C@@H]1NC(=O)[C@H](Cc2ccc(O)cc2)NC(=O)[C@@H]2CCCN2C(=O)[C@H](CC(=O)O)NC(=O)[C@H](C)NC(=O)[C@H](Cc2ccccc2)NC(=O)[C@@H]2CSCCC(=O)N3CN(CN(C3)C(=O)CCSC[C@@H](C(=O)N[C@@H](C)C(N)=O)NC1=O)C(=O)CCSC[C@H](NC(C)=O)C(=O)N[C@@H](CC(C)(C)C)C(=O)N1CCC[C@H]1C(=O)N[C@@H](CCC(=O)O)C(=O)N[C@H](CCCCNC(=O)CCc1cn(CCOCCOCCOCCOCCOCCC(=O)N[C@H]3CSCCC(=O)N4CN5CN(C4)C(=O)CCSC[C@H](NC(=O)[C@@H](CC(=O)O)NC(=O)[C@H](Cc4cccc6ccccc46)NC(=O)[C@@H]4CCCN4C3=O)C(=O)N[C@@H](CCSC)C(=O)N[C@@H](CCCCNC(=N)N)C(=O)N[C@@H](CC(=O)O)C(=O)N[C@@H](Cc3c[nH]c4ccccc34)C(=O)N[C@@H](CO)C(=O)N[C@@H]([C@@H](C)O)C(=O)N3CCC[C@H]3C(=O)N3C[C@H](O)C[C@H]3C(=O)N[C@@H](Cc3c[nH]c4ccccc34)C(=O)N[C@H](C(N)=O)CSCCC5=O)nn1)C(=O)N1CCC[C@H]1C(=O)N[C@@H](Cc1ccc(O)cc1)C(=O)N2,Activity,PBMC [2],Dde
same,Activity,PBMC [3],Dde
same,solubility thermodynamic,[4],29 mg/mL
same,clearance,[5],1.8 L/h/kg
same,Vd,[6],0.6 L/kg
same,half-life,[7],30 min
same,fold change (FC),[8],8.3
same,fold change (FC),[9],2
same,half-life,[10],55.8 min
same,Activity,CT26 [11],Active
same,Activity,CT26 [12],Active
same,fold change (FC),[13],8.3
same,fold change (FC),[14],2
CCCC[C@@H]1NC(=O)[C@H](Cc2ccc(O)cc2)NC(=O)[C@@H]2CCCN2C(=O)[C@H](CC(=O)O)NC(=O)[C@H](C)NC(=O)[C@H](Cc2ccccc2)NC(=O)[C@@H]2CSCCC(=O)N3CN(CN(C3)C(=O)CCSC[C@@H](C(=O)N[C@@H](CNC(=O)CCOCCOCCOCCOCCOCCOCCOCCOCCOCCOCCOCCOCCn3cc(CCC(=O)NCCC(=O)N(C)CC(=O)N(C)CC(=O)N(C)CC(=O)N(C)CC(=O)N(C)CC(=O)N(C)CC(=O)N(C)CC(=O)N(C)CC(=O)N(C)CC(=O)N(C)CC(=O)N[C@H]4CSCCC(=O)N5CN6CN(C5)C(=O)CCSC[C@H](NC(=O)[C@@H](CC(=O)O)NC(=O)[C@H](Cc5cccc7ccccc57)NC(=O)[C@@H]5CCCN5C4=O)C(=O)N[C@@H](CCSC)C(=O)N[C@@H](CCCCNC(=N)N)C(=O)N[C@@H](CC(=O)O)C(=O)N[C@@H](Cc4c[nH]c5ccccc45)C(=O)N[C@@H](CO)C(=O)N[C@@H]([C@@H](C)O)C(=O)N4CCC[C@H]4C(=O)N4C[C@H](O)C[C@H]4C(=O)N[C@@H](Cc4c[nH]c5ccccc45)C(=O)N[C@H](C(N)=O)CSCCC6=O)nn3)C(N)=O)NC1=O)C(=O)CCSC[C@H](NC(=O)[C@H](C)NC(C)=O)C(=O)NC([C@@H](C)CC)C(=O)N[C@@H](CCC(=O)O)C(=O)N[C@@H](CCC(=O)O)C(=O)NCC(=O)N[C@@H](CCC(N)=O)C(=O)N[C@@H](Cc1ccc(O)cc1)C(=O)N2 (some centres not stated),Activity,[15],Dde
same,Activity,[16],Active
same,Activity,[17],Active
same,Activity,PBMC [2],Dde
same,Activity,PBMC [3],Dde
same,Kd,[18],0.108 µM
same,Kd,Nectin-4,0.0028 µM
CCCC[C@@H]1NC(=O)[C@H](Cc2ccc(O)cc2)NC(=O)[C@@H]2CCCN2C(=O)[C@H](CC(N)=O)NC(=O)[C@H](C)NC(=O)[C@H](Cc2ccccc2)NC(=O)[C@@H]2CSCCC(=O)N3CN(CN(C3)C(=O)CCSC[C@H](NC(C)=O)C(=O)N[C@@H](CC(C)(C)C)C(=O)N3CCC[C@H]3C(=O)N[C@@H](CCC(=O)O)C(=O)N[C@H](CCCCNC(=O)CCc3cn(CCOCCOCCOCCOCCOCCC(=O)N[C@H]4CSCCC(=O)N5CN6CN(C5)C(=O)CCSC[C@H](NC(=O)[C@@H](CC(=O)O)NC(=O)[C@H](Cc5cccc7ccccc57)NC(=O)[C@@H]5CCCN5C4=O)C(=O)N[C@@H](CCSC)C(=O)N[C@@H](CCCCNC(=N)N)C(=O)N[C@@H](CC(=O)O)C(=O)N[C@@H](Cc4c[nH]c5ccccc45)C(=O)N[C@@H](CO)C(=O)N[C@@H]([C@@H](C)O)C(=O)N4CCC[C@H]4C(=O)N4C[C@H](O)C[C@H]4C(=O)N[C@@H](Cc4c[nH]c5ccccc45)C(=O)N[C@H](C(N)=O)CSCCC6=O)nn3)C(=O)N3CCC[C@H]3C(=O)N[C@@H](Cc3ccc(O)cc3)C(=O)N2)C(=O)CCSC[C@@H](C(N)=O)NC1=O,Kd,[19],0.878 µM
